Assay results reported in ChEMBL document CHEMBL1153726, “Synthesis and anticancer activity of sclerophytin-inspired hydroisobenzofurans” (Bioorg Med Chem Lett, 2009).

Legend:
SK-MEL-2 = test: Growth inhibition of human SK-MEL-2 cells at 10 uM after 96 hrs by MTT assay; format: functional; parameters: scale not given: the % may be the effect or the level left
HOP-92 = test: Growth inhibition of human HOP92 cells at 10 uM after 96 hrs by MTT assay; format: functional; parameters: scale not given: the % may be the effect or the level left
NCI-H226 = test: Growth inhibition of human NCI-H226 cells at 10 uM after 96 hrs by MTT assay; format: functional; parameters: scale not given: the % may be the effect or the level left
786-0 = test: Growth inhibition of human 786-0 cells at 10 uM after 96 hrs by MTT assay; format: functional; parameters: scale not given: the % may be the effect or the level left
DU-145 = test: Growth inhibition of human DU145 cells at 10 uM after 96 hrs by MTT assay; format: functional; parameters: scale not given: the % may be the effect or the level left
NCI-H322M = test: Growth inhibition of human NCI-H322M cells at 10 uM after 96 hrs by MTT assay; format: functional; parameters: scale not given: the % may be the effect or the level left
SNB-19 = test: Growth inhibition of human SNB19 cells at 10 uM after 96 hrs by MTT assay; format: functional; parameters: scale not given: the % may be the effect or the level left
UO-31 = test: Growth inhibition of human UO31 cells at 10 uM after 96 hrs by MTT assay; format: functional; parameters: scale not given: the % may be the effect or the level left
[1] = Growth inhibition of human Hs 578T cells at 10 uM after 96 hrs by MTT assay; format: functional; parameters: scale not given: the % may be the effect or the level left
HL-60(TB) = test: Growth inhibition of human HL-60(TB) cells at 10 uM after 96 hrs by MTT assay; format: functional; parameters: scale not given: the % may be the effect or the level left
SR = test: Growth inhibition of human SR cells at 10 uM after 96 hrs by MTT assay; format: functional; parameters: scale not given: the % may be the effect or the level left
SF-295 = test: Growth inhibition of human SF295 cells at 10 uM after 96 hrs by MTT assay; format: functional; parameters: scale not given: the % may be the effect or the level left
IGROV-1 = test: Growth inhibition of human IGROV1 cells at 10 uM after 96 hrs by MTT assay; format: functional; parameters: scale not given: the % may be the effect or the level left
SN12C = test: Growth inhibition of human SN12C cells at 10 uM after 96 hrs by MTT assay; format: functional; parameters: scale not given: the % may be the effect or the level left
MDA-MB-435 = test: Growth inhibition of human MDA-MB-435 cells at 10 uM after 96 hrs by MTT assay; format: functional; parameters: scale not given: the % may be the effect or the level left
NCI-H23 = test: Growth inhibition of human NCI-H23 cells at 10 uM after 96 hrs by MTT assay; format: functional; parameters: scale not given: the % may be the effect or the level left
SF-539 = test: Growth inhibition of human SF539 cells at 10 uM after 96 hrs by MTT assay; format: functional; parameters: scale not given: the % may be the effect or the level left
KM12 = test: Growth inhibition of human KM12 cells at 10 uM after 96 hrs by MTT assay; format: functional; parameters: scale not given: the % may be the effect or the level left
TK-10 = test: Growth inhibition of human TK10 cells at 10 uM after 96 hrs by MTT assay; format: functional; parameters: scale not given: the % may be the effect or the level left
HCT-116 = test: Growth inhibition of human HCT116 cells at 10 uM after 96 hrs by MTT assay; format: functional; parameters: scale not given: the % may be the effect or the level left
HCC 2998 = test: Growth inhibition of human HCC2998 cells at 10 uM after 96 hrs by MTT assay; format: functional; parameters: scale not given: the % may be the effect or the level left
A549 = test: Growth inhibition of human A549 cells at 10 uM after 96 hrs by MTT assay; format: functional; parameters: scale not given: the % may be the effect or the level left
SK-MEL-5 = test: Growth inhibition of human SK-MEL-5 cells at 10 uM after 96 hrs by MTT assay; format: functional; parameters: scale not given: the % may be the effect or the level left
OVCAR-5 = test: Growth inhibition of human OVCAR5 cells at 10 uM after 96 hrs by MTT assay; format: functional; parameters: scale not given: the % may be the effect or the level left
M14 = test: Growth inhibition of human M14 cells at 10 uM after 96 hrs by MTT assay; format: functional; parameters: scale not given: the % may be the effect or the level left
K562 = test: Growth inhibition of human K562 cells at 10 uM after 96 hrs by MTT assay; format: functional; parameters: scale not given: the % may be the effect or the level left
MOLT-4 = test: Growth inhibition of human MOLT4 cells at 10 uM after 96 hrs by MTT assay; format: functional; parameters: scale not given: the % may be the effect or the level left
HT-29 = test: Growth inhibition of human HT-29 cells at 10 uM after 96 hrs by MTT assay; format: functional; parameters: scale not given: the % may be the effect or the level left
NCI-H522 = test: Growth inhibition of human NCI-H522 cells at 10 uM after 96 hrs by MTT assay; format: functional; parameters: scale not given: the % may be the effect or the level left
EKVX = test: Growth inhibition of human EKVX cells at 10 uM after 96 hrs by MTT assay; format: functional; parameters: scale not given: the % may be the effect or the level left
NCI/ADR-RES = test: Growth inhibition of human NCI/ADR-RES cells at 10 uM after 96 hrs by MTT assay; format: functional; parameters: scale not given: the % may be the effect or the level left
PC-3 = test: Growth inhibition of human PC3 cells at 10 uM after 96 hrs by MTT assay; format: functional; parameters: scale not given: the % may be the effect or the level left
LOX IMVI = test: Growth inhibition of human LOXIMVI cells at 10 uM after 96 hrs by MTT assay; format: functional; parameters: scale not given: the % may be the effect or the level left
MDA-MB-231 = test: Growth inhibition of human MDA-MB-231 cells at 10 uM after 96 hrs by MTT assay; format: functional; parameters: scale not given: the % may be the effect or the level left
HCT-15 = test: Growth inhibition of human HCT15 cells at 10 uM after 96 hrs by MTT assay; format: functional; parameters: scale not given: the % may be the effect or the level left
Malme-3M = test: Growth inhibition of human MALME-3M cells at 10 uM after 96 hrs by MTT assay; format: functional; parameters: scale not given: the % may be the effect or the level left
MDA-MB-468 = test: Growth inhibition of human MDA-MB-468 cells at 10 uM after 96 hrs by MTT assay; format: functional; parameters: scale not given: the % may be the effect or the level left
MCF7 = test: Growth inhibition of human MCF7 cells at 10 uM after 96 hrs by MTT assay; format: functional; parameters: scale not given: the % may be the effect or the level left
SK-OV-3 = test: Growth inhibition of human SKOV3 cells at 10 uM after 96 hrs by MTT assay; format: functional; parameters: scale not given: the % may be the effect or the level left
BT-549 = test: Growth inhibition of human BT549 cells at 10 uM after 96 hrs by MTT assay; format: functional; parameters: scale not given: the % may be the effect or the level left
HOP-62 = test: Growth inhibition of human HOP62 cells at 10 uM after 96 hrs by MTT assay; format: functional; parameters: scale not given: the % may be the effect or the level left
UACC-257 = test: Growth inhibition of human UACC257 cells at 10 uM after 96 hrs by MTT assay; format: functional; parameters: scale not given: the % may be the effect or the level left
UACC-62 = test: Growth inhibition of human UACC62 cells at 10 uM after 96 hrs by MTT assay; format: functional; parameters: scale not given: the % may be the effect or the level left
SNB-75 = test: Growth inhibition of human SNB75 cells at 10 uM after 96 hrs by MTT assay; format: functional; parameters: scale not given: the % may be the effect or the level left
COLO 205 = test: Growth inhibition of human COLO205 cells at 10 uM after 96 hrs by MTT assay; format: functional; parameters: scale not given: the % may be the effect or the level left
T47D = test: Growth inhibition of human T47D cells at 10 uM after 96 hrs by MTT assay; format: functional; parameters: scale not given: the % may be the effect or the level left
RXF 393 = test: Growth inhibition of human RXF393 cells at 10 uM after 96 hrs by MTT assay; format: functional; parameters: scale not given: the % may be the effect or the level left
[2] = Growth inhibition of human RPMI8266 cells at 10 uM after 96 hrs by MTT assay; format: functional; parameters: scale not given: the % may be the effect or the level left
OVCAR-4 = test: Growth inhibition of human OVCAR4 cells at 10 uM after 96 hrs by MTT assay; format: functional; parameters: scale not given: the % may be the effect or the level left
[3] = Antitumor activity against human KB3 cells after 96 hrs by MTT assay; format: functional, cell-based; conditions: KB3, 96 h
Outline: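 Human KB-3 carcinoma cells exposed to increasing compound concentrations; viability read by MTT colorimetric assay after 96 h. Values are means of triplicate assays, expressed relative to untreated controls.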

SF-268 = test: Growth inhibition of human SF268 cells at 10 uM after 96 hrs by MTT assay; format: functional; parameters: scale not given: the % may be the effect or the level left
NCI-H460 = test: Growth inhibition of human NCI-H460 cells at 10 uM after 96 hrs by MTT assay; format: functional; parameters: scale not given: the % may be the effect or the level left
OVCAR-8 = test: Growth inhibition of human OVCAR8 cells at 10 uM after 96 hrs by MTT assay; format: functional; parameters: scale not given: the % may be the effect or the level left
ACHN = test: Growth inhibition of human ACHN cells at 10 uM after 96 hrs by MTT assay; format: functional; parameters: scale not given: the % may be the effect or the level left
CCRF-CEM = test: Growth inhibition of human CCRF-CEM cells at 10 uM after 96 hrs by MTT assay; format: functional; parameters: scale not given: the % may be the effect or the level left
OVCAR-3 = test: Growth inhibition of human OVCAR-3 cells at 10 uM after 96 hrs by MTT assay; format: functional; parameters: scale not given: the % may be the effect or the level left
A498 = test: Growth inhibition of human A498 cells at 10 uM after 96 hrs by MTT assay; format: functional; parameters: scale not given: the % may be the effect or the level left
SK-MEL-28 = test: Growth inhibition of human SK-MEL-28 cells at 10 uM after 96 hrs by MTT assay; format: functional; parameters: scale not given: the % may be the effect or the level left
U-251 = test: Growth inhibition of human U251 cells at 10 uM after 96 hrs by MTT assay; format: functional; parameters: scale not given: the % may be the effect or the level left
SW-620 = test: Growth inhibition of human SW620 cells at 10 uM after 96 hrs by MTT assay; format: functional; parameters: scale not given: the % may be the effect or the level left

C=C(C)[C@H]1CC(=O)C(C)=C2[C@@H](C(=O)OCC)O[C@@H](c3ccc(Cl)cc3Cl)[C@@H]21
Activity (SK-MEL-2): 39.43% | Activity (HOP-92): 49.8% | Activity (NCI-H226): 81.04% | Activity (786-0): 84.02% | Activity (DU-145): 83.07% | Activity (NCI-H322M): 92.62% | Activity (SNB-19): 89.23% | Activity (UO-31): 121.05% | Activity [1]: 78.32% | Activity (HL-60(TB)): -31.34% | Activity (SR): 12.69% | Activity (SF-295): 88.75% | Activity (IGROV-1): 80.84% | Activity (SN12C): 94.13% | Activity (MDA-MB-435): 48.5% | Activity (NCI-H23): 65.8% | Activity (SF-539): 76.69% | Activity (KM12): 63.13% | Activity (TK-10): 98.26% | Activity (HCT-116): 42.99% | Activity (HCC 2998): 107.11% | Activity (A549): 41.04% | Activity (SK-MEL-5): 52.4% | Activity (OVCAR-5): 119.16% | Activity (M14): 78.49% | Activity (K562): 25.32% | Activity (MOLT-4): 17.98% | Activity (HT-29): 66.3% | Activity (NCI-H522): 9.23% | Activity (EKVX): 69.98% | Activity (NCI/ADR-RES): 74.31% | Activity (PC-3): 44.34% | Activity (LOX IMVI): 66.98% | Activity (MDA-MB-231): 76.61% | Activity (HCT-15): 71.15% | Activity (Malme-3M): 84.13% | Activity (MDA-MB-468): 13.57% | Activity (MCF7): 62.06% | Activity (SK-OV-3): 103.67% | Activity (BT-549): 41.32% | Activity (HOP-62): 84.64% | Activity (UACC-257): 51.65% | Activity (UACC-62): 45.44% | Activity (SNB-75): 50.59% | Activity (COLO 205): 94.54% | Activity (T47D): 40.94% | Activity (RXF 393): 69.05% | Activity [2]: -4.6% | Activity (OVCAR-4): 65.97% | IC50 [3]: 3000 nM | Activity (SF-268): 78.47% | Activity (NCI-H460): 58.73% | Activity (OVCAR-8): 81.47% | Activity (ACHN): 89.8% | Activity (CCRF-CEM): 19.48% | Activity (OVCAR-3): 72.74% | Activity (A498): 82.29% | Activity (SK-MEL-28): 98.82% | Activity (U-251): 53.44% | Activity (SW-620): 72.54%
